# Measurements from different studies.
# pEC50, pIC50: −log10 of the molar value.
# Read-out: cell growth or viability
SMILES,cell line,method,tested at,time,notes,endpoint,result
C=CC(=O)N1CCC[C@@H](n2nc(-c3ccc(Oc4ccccc4)cc3)c3c(N)ncnc32)C1,UPN1,ATP luminescence,,72 h,,GI50,4.87 µM
CCNc1ccnc(Nc2cccc(-c3cccnc3)c2)n1,BJ,ATP luminescence,,72 h,,pEC50,< 4.68
O=C(Nc1cncc(-c2nc3ccccc3s2)c1)c1cc([N+](=O)[O-])c(N2CCNCC2)cc1Cl,BJ,ATP luminescence,,,,pEC50,< 4.82
C[C@]12CC[C@@H]3c4ccc(O)cc4CC[C@H]3[C@@H]1CC[C@@H]2O,OVCAR-3,ATP luminescence,,72 h,,EC90,76.1 µM
COC(=O)[C@H](C)Nc1ccnc(Nc2cccc(-c3cccnc3)c2)n1,BJ,ATP luminescence,,72 h,,pEC50,< 5.10
CC(=O)c1c(C)c2cnc(Nc3ccc(N4CCNCC4)cn3)nc2n(C2CCCC2)c1=O,MDA-MB-157,resazurin,,,,GI50,> 5 µM
Cc1cc(Cl)c(Cl)cc1NC(=O)c1ccc(N2CCNCC2)nc1,BJ,ATP luminescence,,,,pEC50,< 4.62
CN(C)C/C=C/C(=O)Nc1cc2c(Nc3ccc(F)c(Cl)c3)ncnc2cc1O[C@H]1CCOC1,KB-C2,ATP luminescence,3 µM,12 days,3D culture,viability,67.7%
COc1cc(-c2ccc(-c3ccc(C(=N)N)nc3)s2)cc(OC)c1OC,OVCAR-3,SRB,,,,GI50,2.6 µM
Oc1ccc(Nc2nc(-c3ccc(Cl)cc3)cs2)cc1,1205Lu,MTS,,48 h,,pIC50,4.06
c1cc(Nc2nccc(NC3CCCCC3)n2)cc(-c2ncco2)c1,BJ,ATP luminescence,,72 h,,pEC50,< 4.35
COc1ccc(-c2ccc(-c3ccc(C(=N)N)nc3)s2)cc1,ACHN,,,,,GI50,1.84 µM
CC(C)Nc1ccnc(Nc2cccc(-c3cccnc3)c2)n1,BJ,ATP luminescence,,72 h,,pEC50,< 4.77
CC#CC(=O)N1CC[C@@H](n2cc(-c3ccc(Oc4c(F)cccc4F)cc3)c3c(N)n[nH]c(=O)c32)C1,UPN1,ATP luminescence,,72 h,,GI50,2.21 µM
